Tests used:
[1] = Lipophilicity (Rm) (liquid chromatography); assay type: physicochemical
Procedure, shortened: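 Rm is measured for drug cations at pH 2 by liquid-liquid chromatography on a cellulose support.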

[2] = Binding affinity towards poly[d(A-T)] (fluorometric method); assay type: ADME
Procedure, shortened: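 Log R for binding to poly[d(A-T)] measured fluorometrically, corrected for quenching.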

L1210 = assay: In vitro test for 50% reduction of cell number (of control) after 70 hr incubation with cultures of murine L1210 leukemia cells; assay type: functional; conditions: Mus musculus, L1210, 70 h; read-out: ID50 (the source's name)
P388 [3] = assay: In vivo dose of drug needed for a percentage increase of 50% in life span of tumor-bearing mice compared to untreated controls after inoculation of 10e6 P388 leukemia cells; assay type: functional, Mus musculus
P388 [4] = assay: In vivo tumor cell selectivity (ILSmax values)for percentage increase in life span of treated animals over that of P388 tumor bearing untreated control animals; assay type: functional, Mus musculus
P388 [5] = assay: In vivo inhibition of P388 in mice for optimal (highest nonacutely toxic) dose (OD); assay type: functional, Mus musculus
Procedure, shortened: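 F1 (DBA/2J × C57BlJ) mice, 19-21 g, either sex, inoculated with 10^6 P388 leukemia cells on day 0. Drug given ip in 0.1 mL 30% aqueous ethanol on days 1, 5 and 9, as a solution or, at highest doses, as a sonicated suspension. Doses stepped down from a toxic level at 0.67-fold intervals. Groups of six mice; ILS relative to 20-30 controls. OD is the highest nonacutely toxic daily dose.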

P388 [6] = assay: Dose of drug needed to provide a percentage increase in life span of tumor-bearing mice in vivo of […]% compared to untreated controls after inoculation of 10e6 P388 leukemia cells; h=ILS of >50% could not be obtained at any dose level; assay type: functional, organism-based; conditions: Mus musculus

SMILES	Rm [1]	Log K [2]	IC50 (L1210) [nM]	D50 (P388 [3]) [mg/kg/day]	Activity (P388 [4]) [%]	OD (P388 [5]) [mg/kg/day]	D50 (P388 [6])
COc1cc(NS(C)(=O)=O)ccc1Nc1c2ccccc2nc2cc(Cl)ccc12	0.32	6.06	70	5	232	20	
COP(=O)(Nc1ccc(Nc2c3ccccc3nc3cc(Cl)ccc23)cc1)OC	0.46	7	16	35	62	45	
CNC(=O)c1cccc2c(Nc3ccc(NP(=O)(OC)OC)cc3OC)c3ccccc3nc12	0.28	5.94	18	13		30	
CS(=O)(=O)Nc1ccc(Nc2c3ccccc3nc3cc(N)ccc23)cc1	-0.18	6.82	10	8	67	8.9	
CNC(=O)c1cccc2c(Nc3ccc(NS(C)(=O)=O)cc3OC)c3ccccc3nc12	0.06	5.54	270	8	127	30	
COP(=O)(Nc1ccc(Nc2c3ccccc3nc3ccccc23)cc1)OC	0.34	6.26	15	15	107	45	
COc1cc(NP(=O)(OC)OC)ccc1Nc1c2ccccc2nc2cc(Br)ccc12	0.57	6.44	5	4	83	13.3	
COc1cc(NS(C)(=O)=O)ccc1Nc1c2ccccc2nc2ccccc12 [AMSACRINE]	0.18	5.57		3	58		
CS(=O)(=O)Nc1ccc(Nc2c3ccccc3nc3cc(Br)ccc23)cc1	0.16	6.93	16		33	100	ILS not obtained
COP(=O)(Nc1ccc(Nc2c3ccccc3nc3c(C)cccc23)cc1)OC	0.46	6.75	9	9		20	
COP(=O)(Nc1ccc(Nc2c3ccccc3nc3cc(C)ccc23)cc1)OC	0.49	6.77	7	6	84	20	
COc1cccc2c(Nc3ccc(NS(C)(=O)=O)cc3)c3ccccc3nc12	0.01	6.24	45	125	58	150	
COc1cc(NP(=O)(OC)OC)ccc1Nc1c2ccccc2nc2c(OC)cccc12	0.47	6.09	12	6	76	9	
CNC(=O)c1cccc2c(Nc3ccc(NP(=O)(OC)OC)cc3)c3ccccc3nc12	0.18	6.46	97	60	56	66	
COc1cc(NP(=O)(OC)OC)ccc1Nc1c2ccccc2nc2c(C)cccc12	0.44	6.16	18	3		8.9	
COc1cc(NS(C)(=O)=O)ccc1Nc1c2ccccc2nc2c(C)cccc12	0.25	6.03	30	4	172	20	
COP(=O)(Nc1ccc(Nc2c3ccccc3nc3cc(S(C)(=O)=O)ccc23)cc1)OC	-0.14	5.63	> 1500			150	ILS not obtained
COP(=O)(Nc1ccc(Nc2c3ccccc3nc3cc(N)ccc23)cc1)OC	0.06	6.9	385	5	58	5.9	
COc1cc(NP(=O)(OC)OC)ccc1Nc1c2ccccc2nc2cc(Cl)ccc12	0.61	6.4	12	5.5	91	13.3	
COP(=O)(Nc1ccc(Nc2c3ccccc3nc3cc(Br)ccc23)cc1)OC	0.47	6.56	15	20	110	65	
Cc1ccc2c(Nc3ccc(NS(C)(=O)=O)cc3)c3ccccc3nc2c1	0.24	6.41	8	27	73	50	
Cc1cccc2c(Nc3ccc(NS(C)(=O)=O)cc3)c3ccccc3nc12	0.07	6.52	17	50	75	66	
COc1cc(NP(=O)(OC)OC)ccc1Nc1c2ccccc2nc2ccccc12	0.47	5.64	70	3.5	67	8.9	
COc1cc(NS(C)(=O)=O)ccc1Nc1c2ccccc2nc2c(OC)cccc12	0.19	5.94	40	8	139	30	
CS(=O)(=O)Nc1ccc(Nc2c3ccccc3nc3cc(Cl)ccc23)cc1	0.14	6.89	50	60	53	65	
COc1cc(NS(C)(=O)=O)ccc1Nc1c2ccccc2nc2cc(Br)ccc12	0.34	6.29	50	4	133	20	
COc1cccc2c(Nc3ccc(NP(=O)(OC)OC)cc3)c3ccccc3nc12	0.33	6.53	20	45	50	45	
CS(=O)(=O)Nc1ccc(Nc2c3ccccc3nc3ccccc23)cc1	0		35	35	102	150	

Source: ChEMBL document CHEMBL1122747, “Potential antitumor agents. 42. Structure-activity relationships for acridine-substituted dimethyl phosphoramidate derivatives of 9-anilinoacridine” (J Med Chem, 1984)
